Data on 167 variants can be found in the RNAGym collection of RNA variant scans (doi:10.1126/science.aae0568).

Fewer inactive variants are shown than the library holds. A value given as a limit tells only on which side of the number the result lay.

B1: tRNA (parent)
chain: GUUCCGUUGGCGUAAUGGUAACGCGUCUCCCUCCUAAGGAGAAGACUGCGGGUUCGAGUCCCGUACGGAACG

Variants of B1 are the subject of the series. Put plainly: yeast fitness relative to wild type (ratio to wild type); higher = fitter; tRNA-Arg(CCU), competitive growth, 37 C, YPD. The gist of the method: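 Variants of the tRNA-Arg(CCU) gene were chemically synthesised with a 3% per-site mutation rate across 69 sites and placed at the native genomic locus in Saccharomyces cerevisiae. Six parallel replicates of the pooled strains were competed in YPD at 37°C for 24 hours, and gene amplicons from the start and end populations were read by 100-nucleotide paired-end sequencing. Darwinian fitness relative to wild type was derived from changes in genotype frequencies. Genotypes required ≥ 100 starting reads, and estimates < 0.5 were set to 0.5.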
Turning to U26A G68A, the yeast fitness amounted to 0.779.

For the variant U26C A37G A69U, the yeast fitness came out at 0.665.

Regarding U26A U54G, the yeast fitness was determined as 0.531.

For U26A U54C, the yeast fitness came to 0.817.

In the case of U26A C55G, the yeast fitness came out at 0.571.

With U26A C61U, the yeast fitness was found to be 0.817.

With U26A C61A, the yeast fitness worked out at 0.656.

As for U26G C46G C55G, the yeast fitness was ≤ 0.5.

On to U26C A70U, for which the yeast fitness was 0.926.

Consider U26C A70C, for which the yeast fitness is 0.797.

On to U26C C34A, for which the yeast fitness was 0.817.

Regarding U26C C61U U64A, the yeast fitness is 0.526.

Regarding U26C C31A G38C, the yeast fitness stood at 0.529.

In the case of U26A A43C A45U C55U A65C, the yeast fitness was ≤ 0.5.

With U26C G50A U59A G67C, the yeast fitness is ≤ 0.5.

For U26C G48A, the yeast fitness was 1.05.

On to U26A A40U G58A A70C, for which the yeast fitness is ≤ 0.5.

For the variant U26A C34U C62A, the yeast fitness was ≤ 0.5.

With U26A C30A A36U G52A G58A, the yeast fitness was ≤ 0.5.

On to U26A U32C C49G, for which the yeast fitness was 0.575.

For U26C G52A, the yeast fitness came out at 0.748.

Regarding U26C C55A, the yeast fitness is 0.65.

Take U26C C55G: the yeast fitness worked out at 0.59.

On to U26C G41A U47C C61G C62U, for which the yeast fitness was ≤ 0.5.

Consider U26C A40G A57C, for which the yeast fitness was 0.56.

For U26A A42C C49U C60G C66A, the yeast fitness came out at 0.733.

On to U26A A43G, for which the yeast fitness amounted to 0.832.

For the variant U26A U32C, the yeast fitness came to 0.936.

Turning to U26A U32A, the yeast fitness stood at 0.805.

For U26G A42C C61U, the yeast fitness came to 0.684.

For U26A A40U A69U, the yeast fitness was 0.699.

U26C A36C A65U G68A: the yeast fitness is ≤ 0.5.

With U26C A36C U64A A70C, the yeast fitness is ≤ 0.5.

As to U26A G38C U47G, the yeast fitness was ≤ 0.5.

Regarding U26C G50U, the yeast fitness stood at 0.733.

U26C G50C: the yeast fitness amounted to 0.732.

As for U26C C29G C49U, the yeast fitness was ≤ 0.5.

Turning to U26A C27G, the yeast fitness worked out at 0.57.

For U26C C62U G67A, the yeast fitness is 0.542.

For the variant U26A A45G, the yeast fitness turned out to be 0.882.

For the variant U26A A45C, the yeast fitness is 0.698.

On to U26C G44A A70U, for which the yeast fitness came out at 0.657.

Regarding U26A A69C, the yeast fitness came out at 1.06.

On to U26A A69U, for which the yeast fitness worked out at 1.03.

Consider U26C C66G G68C, for which the yeast fitness is ≤ 0.5.

Turning to U26A G41A C66A, the yeast fitness is ≤ 0.5.

U26A C49G C61A: the yeast fitness was ≤ 0.5.

For U26C C34G A70C, the yeast fitness is ≤ 0.5.

For U26A C66A A69C, the yeast fitness is ≤ 0.5.

Turning to U26C G44A, the yeast fitness came out at 0.945.

Take U26C G44C: the yeast fitness stood at 0.77.

Turning to G25U G44C, the yeast fitness was 0.647.

Consider U26A U59A, for which the yeast fitness came out at 0.822.

U26G C27U G50C: the yeast fitness was ≤ 0.5.

For the variant U26A G52A A70U, the yeast fitness was ≤ 0.5.

Regarding U26G A40G U59G C62A, the yeast fitness is ≤ 0.5.

For the variant U26C U32A C34U G38C G51A A57C C66U, the yeast fitness was found to be 0.66.

For the variant U26G C33G C34G A40U G68A, the yeast fitness was ≤ 0.5.

In the case of U26C C27G C34U A37U A43G A45G A57G, the yeast fitness is ≤ 0.5.

Consider U26A C60G, for which the yeast fitness stood at 0.691.

With G25U A36U C49U, the yeast fitness is ≤ 0.5.

For the variant G25U A45C C62A, the yeast fitness is 0.777.

With U26G A36U U47G, the yeast fitness worked out at 0.626.

Turning to U26A A70C, the yeast fitness is 0.928.

On to U26C C30G U64C, for which the yeast fitness was 0.703.

For the variant U26C A65U, the yeast fitness is 0.896.

With U26C A65G, the yeast fitness worked out at 0.932.

Consider U26C A65C, for which the yeast fitness was found to be 0.819.

U26C G38A A43C A65C: the yeast fitness is ≤ 0.5.

Regarding U26C G48A C55U, the yeast fitness was found to be 0.561.

Take U26G C27G U47A C62U: the yeast fitness was ≤ 0.5.

U26C C27U A36G: the yeast fitness is 0.72.

In the case of U26A C30G G38C A42U G58C, the yeast fitness amounted to 0.759.

Regarding U26A C34G, the yeast fitness came out at 0.618.

Turning to U26C A40U C60U A69C, the yeast fitness was 0.535.

U26A A40C: the yeast fitness was 0.755.

In the case of U26G A45U, the yeast fitness came to 0.789.

As for U26A A37C A57U, the yeast fitness was ≤ 0.5.

Consider U26A G39C G48A C60G, for which the yeast fitness was ≤ 0.5.

On to U26A G39C, for which the yeast fitness was 0.751.

Regarding U26A A43U A70U, the yeast fitness turned out to be 0.838.

Regarding U26A A40G C62U, the yeast fitness was 0.567.

In the case of U26A A40G C49G C61A, the yeast fitness turned out to be 0.626.

Take U26C U32A C34U G38C: the yeast fitness worked out at 0.525.

Turning to G25U C27A G41A C62U, the yeast fitness is ≤ 0.5.

Regarding U26A G41U C55U, the yeast fitness is ≤ 0.5.

Regarding U26C C31U C49U C66G, the yeast fitness was ≤ 0.5.

As for U26G C31A, the yeast fitness is 0.804.

As for U26G C31U, the yeast fitness is 1.02.

In the case of U26C C46A C61U G67A, the yeast fitness is ≤ 0.5.

With U26C C46A C61U, the yeast fitness is ≤ 0.5.

Consider U26A G44C C62U, for which the yeast fitness is 0.622.

Consider U26A G44C C62A, for which the yeast fitness was 0.598.

In the case of U26A C49U C60U A69G, the yeast fitness was ≤ 0.5.

Regarding U26C C46G C62G U64C G67U, the yeast fitness is ≤ 0.5.

For the variant U26C C27A C34U G41A, the yeast fitness is ≤ 0.5.

Turning to U26A C30U A37U, the yeast fitness is ≤ 0.5.

For the variant U26A C30U, the yeast fitness came to 0.787.

With U26C C29A C30A A45U, the yeast fitness amounted to 0.582.

Regarding U26G C31U U54A, the yeast fitness is 0.569.

Take U26G A36G A70G: the yeast fitness was 0.652.

With U26G C60A, the yeast fitness is 0.593.

As for U26C U28A C29G A69U, the yeast fitness is ≤ 0.5.

Turning to U26A A43U G68A, the yeast fitness is ≤ 0.5.

Turning to U26A U53A, the yeast fitness turned out to be 0.557.

Take U26A U53G: the yeast fitness was determined as 0.704.

With U26A U32C A57C G67A A69U, the yeast fitness was ≤ 0.5.

Consider U26C C29G, for which the yeast fitness came out at 0.735.

Regarding U26C C29U, the yeast fitness turned out to be 0.869.

Regarding U26C C29A, the yeast fitness was found to be 0.664.

With U26C A37C A40U A57C U64G, the yeast fitness was ≤ 0.5.

As for U26G A36U U47G C62U G68C, the yeast fitness was ≤ 0.5.

For U26A A43C G52U C55A, the yeast fitness was ≤ 0.5.

For the variant U26C U32A C34U G38C G51A A57C, the yeast fitness was found to be 0.653.

Take U26C G58C A69C: the yeast fitness was 0.697.

With U26A G48A C49G, the yeast fitness was 0.552.

Consider U26A C34U U47G U64A, for which the yeast fitness was ≤ 0.5.

On to U26G C29G C62U A70G, for which the yeast fitness came out at 0.61.

As for U26A A36C C61U, the yeast fitness was ≤ 0.5.

U26A C27G C30G A36U G38C C46U C49G A65U: the yeast fitness was found to be 0.573.

Take U26C U35A U47A U54A: the yeast fitness is ≤ 0.5.

For U26C G44A G68U, the yeast fitness worked out at 0.533.

U26A C31A A37U A43U: the yeast fitness was ≤ 0.5.

Turning to U26C C34U G44C U47G, the yeast fitness is ≤ 0.5.

With U26C A36G, the yeast fitness worked out at 0.856.

With U26C C27G C34U A37U A43G A45G, the yeast fitness was ≤ 0.5.

For the variant U26C C29G A65G C66G G68C, the yeast fitness is ≤ 0.5.

With U26C A43U, the yeast fitness came to 0.884.

For U26G A42C, the yeast fitness was 1.03.

With G25U A36U G56C U64C A65C, the yeast fitness is ≤ 0.5.

Consider U26A A36G G56C, for which the yeast fitness is ≤ 0.5.

For the variant U26C C33U C55U C60U, the yeast fitness is ≤ 0.5.

Turning to U26C A57C, the yeast fitness is 0.611.

As for U26C C66G, the yeast fitness is 0.674.

For the variant U26C C66U, the yeast fitness came out at 0.823.

For U26A C27G C62A, the yeast fitness is ≤ 0.5.

For the variant U26G A37C A42G G44C A45G C49U A65U, the yeast fitness was ≤ 0.5.

Consider U26A U35G A37U G56C A65G, for which the yeast fitness was ≤ 0.5.

As for U26C A37U A57G, the yeast fitness is 0.658.

Consider U26C U47G G50C C66A, for which the yeast fitness was found to be 0.685.

As for U26C C29A C34A, the yeast fitness is ≤ 0.5.

U26C A37U U54A: the yeast fitness is ≤ 0.5.

Take U26G A45G C46U G50A U53G C66U A69U: the yeast fitness was ≤ 0.5.

Take U26A G63A: the yeast fitness was 0.86.

Consider U26A G63C, for which the yeast fitness came out at 0.683.

On to U26C A37G, for which the yeast fitness is 0.634.

Regarding U26A A42U, the yeast fitness was found to be 0.981.

For the variant U26C U53A, the yeast fitness is 0.706.

U26C C46A U47G G50A A69U: the yeast fitness is ≤ 0.5.

With U26C U28C A70G, the yeast fitness is 0.73.

In the case of U26A C46U A65C, the yeast fitness stood at 0.631.

U26A C27U G41A A65G: the yeast fitness stood at 0.534.

On to U26G C31G A36U G41A A45C, for which the yeast fitness was ≤ 0.5.

U26A G38C A45U C55U: the yeast fitness is ≤ 0.5.

As to U26C A37C A40C A57C U64G, the yeast fitness was determined as 0.614.

Take U26C U32C A37G C49G: the yeast fitness was ≤ 0.5.

As for U26C C29G G68C, the yeast fitness came to 0.558.

As for U26A C30A A65C, the yeast fitness was determined as 0.511.

G25U C30U A40U: the yeast fitness was ≤ 0.5.

Turning to U26C G41C C46A, the yeast fitness is 0.627.

For the variant U26C U28C C34G U59A A65U, the yeast fitness is ≤ 0.5.

For the variant U26C A37G C60A, the yeast fitness was ≤ 0.5.

Regarding U26C G48A A57G C61G, the yeast fitness came out at 0.501.

On to U26A A37C C61A, for which the yeast fitness is ≤ 0.5.

Regarding U26C U35C G50C G52A, the yeast fitness is ≤ 0.5.

Take U26A U28C C30G A37C: the yeast fitness was ≤ 0.5.

Take U26G C46U: the yeast fitness was determined as 1.01.
